One experiment addresses BCL2L1/BAD (Homo sapiens, UniProt Q07817). The experiment in a line: Inhibition of BAD/His-SUMO tagged BCL-XL (1 to 209 residues; missing 27 to 82 residues) (unknown origin) overexpressed in Escherichia coli BL21 protein-protein interaction by fluorescence anisotropy competition assay. The procedure, abridged: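 Final conditions: 200 nM BCL-xL, 50 nM tracer, 20 mM Tris, 150 mM NaCl, pH 7.6, 20 °C, with peptide titrated. Tracer Kd for BCL-xL was determined beforehand by direct titration (6 nM-125 μM protein).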
On the technique in general: In fluorescence polarisation assays a small probe gives low polarisation when free and higher when bound to something large.

For experiment [1], the target named is Induced myeloid leukemia cell differentiation protein Mcl-1/BH3-interacting domain death agonist (Homo sapiens) (UniProt Q07820+P55957). Briefly: Inhibition of BID/MCL-1 interaction (unknown origin) by fluorescence anisotropy competition assay. It counts as protein assay.
Sequence of Induced myeloid leukemia cell differentiation protein Mcl-1/BH3-interacting domain death agonist (Homo sapiens) (P55957 whole entry, looked up, the tested form may be a part): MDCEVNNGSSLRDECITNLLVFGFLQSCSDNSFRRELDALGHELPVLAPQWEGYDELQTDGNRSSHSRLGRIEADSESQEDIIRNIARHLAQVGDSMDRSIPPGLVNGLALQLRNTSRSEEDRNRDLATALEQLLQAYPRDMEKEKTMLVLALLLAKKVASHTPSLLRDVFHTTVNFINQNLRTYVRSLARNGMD
Sequence of Induced myeloid leukemia cell differentiation protein Mcl-1/BH3-interacting domain death agonist (Homo sapiens) (Q07820 whole entry, looked up, the tested form may be a part): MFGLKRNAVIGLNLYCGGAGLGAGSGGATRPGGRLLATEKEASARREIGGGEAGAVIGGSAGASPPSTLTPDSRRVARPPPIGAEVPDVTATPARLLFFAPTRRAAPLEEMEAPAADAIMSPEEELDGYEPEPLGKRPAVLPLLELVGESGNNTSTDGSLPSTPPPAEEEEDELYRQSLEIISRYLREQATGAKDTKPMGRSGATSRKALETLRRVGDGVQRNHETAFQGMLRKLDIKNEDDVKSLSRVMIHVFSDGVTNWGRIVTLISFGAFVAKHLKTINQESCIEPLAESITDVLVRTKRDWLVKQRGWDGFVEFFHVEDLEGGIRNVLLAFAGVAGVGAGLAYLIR

Molecules are shown by their SMILES. The source made the active and inactive calls. No cut-off for these calls is given here. Where a SMILES comes first, the peptide text is derived from it.

Data on 7 compounds can be found in ChEMBL document CHEMBL5344414, “Maleimide constrained BAD BH3 domain peptides as BCL-xL Inhibitors: A versatile approach to rapidly identify sites compatible with peptide constraining” (Bioorg Med Chem Lett, 2023).

Sequence of BCL2L1/BAD (Q92934 whole entry, the tested form may be a part): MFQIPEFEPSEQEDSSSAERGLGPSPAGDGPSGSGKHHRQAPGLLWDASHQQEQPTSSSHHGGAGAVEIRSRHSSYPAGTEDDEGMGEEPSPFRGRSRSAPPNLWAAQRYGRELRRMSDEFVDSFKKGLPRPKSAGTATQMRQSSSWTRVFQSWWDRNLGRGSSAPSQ
Sequence of BCL2L1/BAD (Q07817 whole entry, the tested form may be a part): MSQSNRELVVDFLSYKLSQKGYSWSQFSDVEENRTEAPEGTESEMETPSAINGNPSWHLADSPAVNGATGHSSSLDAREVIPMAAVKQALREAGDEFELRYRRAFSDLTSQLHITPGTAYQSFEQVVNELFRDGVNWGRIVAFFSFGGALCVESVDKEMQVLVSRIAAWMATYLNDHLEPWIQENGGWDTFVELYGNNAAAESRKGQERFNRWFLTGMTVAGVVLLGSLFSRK

On to `CSCC[C@H](NC(=O)[C@H](CCCNC(=N)N)NC(=O)[C@H](CCCNC(=N)N)NC(=O)[C@H](CC(C)C)NC(=O)[C@H](CCC(=O)O)NC(=O)[C@H](CCCNC(=N)N)NC(=O)CNC(=O)[C@H](Cc1ccc(O)cc1)NC(=O)[C@H](CCCNC(=N)N)NC(=O)[C@H](CCC(N)=O)NC(=O)[C@H](C)NC(=O)[C@H](C)NC(=O)[C@H](Cc1c[nH]c2ccccc12)NC(=O)[C@H](CC(C)C)NC(=O)[C@H](CC(N)=O)NC(C)=O)C(=O)N[C@@H](CO)C(=O)N[C@@H](CC(=O)O)C(=O)N[C@@H](CCC(=O)O)C(=O)N[C@@H](Cc1ccccc1)C(=O)N[C@H](C(=O)N[C@@H](CC(=O)O)C(=O)N[C@@H](CO)C(=O)N[C@@H](Cc1ccccc1)C(=O)N[C@@H](CCCCN)C(=O)N[C@@H](CCCCN)C(N)=O)C(C)C`, for which the IC50 at BCL2L1/BAD came to 0.2 µM. Also, the inhibition entry in experiment [1] is “inactive”.

On BCL2L1/BAD, `CSCC[C@@H]1NC(=O)[C@@H](NC(=O)[C@H](CCCNC(=N)N)NC(=O)[C@H](CC(C)C)NC(=O)[C@H](CCC(=O)O)NC(=O)[C@H](CCCNC(=N)N)NC(=O)CNC(=O)[C@H](Cc2ccc(O)cc2)NC(=O)[C@H](CCCNC(=N)N)NC(C)=O)CS2=S(C[C@@H](C(=O)N[C@@H](Cc3ccccc3)C(=O)N[C@H](C(=O)N[C@@H](CC(=O)O)C(=O)N[C@@H](CO)C(=O)N[C@@H](Cc3ccccc3)C(=O)N[C@@H](CCCCN)C(=O)N[C@@H](CCCCN)C(N)=O)C(C)C)NC(=O)[C@H](CC(=O)O)NC(=O)[C@H](CO)NC1=O)C(=O)NC2=O` (stereo partly specified) registered an IC50 of 2.4 µM. The inhibition result in experiment [1] was “inactive”.

As to `CSCC[C@H](NC(=O)[C@H](CS)NC(=O)[C@H](CCCNC(=N)N)NC(=O)[C@H](CC(C)C)NC(=O)[C@H](CCC(=O)O)NC(=O)[C@H](CCCNC(=N)N)NC(=O)CNC(=O)[C@H](Cc1ccc(O)cc1)NC(=O)[C@H](CCCNC(=N)N)NC(C)=O)C(=O)N[C@@H](CO)C(=O)N[C@@H](CC(=O)O)C(=O)N[C@@H](CS)C(=O)N[C@@H](Cc1ccccc1)C(=O)N[C@H](C(=O)N[C@@H](CC(=O)O)C(=O)N[C@@H](CO)C(=O)N[C@@H](Cc1ccccc1)C(=O)N[C@@H](CCCCN)C(=O)N[C@@H](CCCCN)C(N)=O)C(C)C` (Ac-RYGRELRCMSDCFVDSFKK-NH2), on BCL2L1/BAD, the IC50 amounted to 6.9 µM. In experiment [1], the inhibition entry was “inactive”.

For `CSCC[C@H](NC(=O)[C@H](CCCNC(=N)N)NC(=O)[C@H](CCCNC(=N)N)NC(=O)[C@H](CC(C)C)NC(=O)[C@H](CCC(=O)O)NC(=O)[C@H](CCCNC(=N)N)NC(=O)CNC(=O)[C@H](Cc1ccc(O)cc1)NC(=O)[C@H](CCCNC(=N)N)NC(C)=O)C(=O)N[C@@H](CS)C(=O)N[C@@H](CC(=O)O)C(=O)N[C@@H](CCC(=O)O)C(=O)N[C@@H](Cc1ccccc1)C(=O)N[C@@H](CS)C(=O)N[C@@H](CC(=O)O)C(=O)N[C@@H](CO)C(=O)N[C@@H](Cc1ccccc1)C(=O)N[C@@H](CCCCN)C(=O)N[C@@H](CCCCN)C(N)=O` (Ac-RYGRELRRMCDEFCDSFKK-NH2), the IC50 at BCL2L1/BAD stood at 2.9 µM.

At BCL2L1/BAD, `CSCC[C@H](NC(=O)[C@H](CCCNC(=N)N)NC(=O)[C@H](CCCNC(=N)N)NC(=O)[C@H](CC(C)C)NC(=O)[C@H](CCC(=O)O)NC(=O)[C@H](CCCNC(=N)N)NC(=O)CNC(=O)[C@H](Cc1ccc(O)cc1)NC(=O)[C@H](CCCNC(=N)N)NC(C)=O)C(=O)N[C@@H](CO)C(=O)N[C@@H](CS)C(=O)N[C@@H](CCC(=O)O)C(=O)N[C@@H](Cc1ccccc1)C(=O)N[C@H](C(=O)N[C@@H](CS)C(=O)N[C@@H](CO)C(=O)N[C@@H](Cc1ccccc1)C(=O)N[C@@H](CCCCN)C(=O)N[C@@H](CCCCN)C(N)=O)C(C)C` (Ac-RYGRELRRMSCEFVCSFKK-NH2) had an IC50 of more than 50 µM.

Turning to `CSCC[C@H](NC(=O)[C@H](CCCNC(=N)N)NC(=O)[C@H](CCCNC(=N)N)NC(=O)[C@H](CC(C)C)NC(=O)[C@H](CCC(=O)O)NC(=O)[C@H](CCCNC(=N)N)NC(=O)CNC(=O)[C@H](Cc1ccc(O)cc1)NC(=O)[C@H](CCCNC(=N)N)NC(C)=O)C(=O)N[C@@H](CO)C(=O)N[C@@H](CC(=O)O)C(=O)N[C@@H](CS)C(=O)N[C@@H](Cc1ccccc1)C(=O)N[C@H](C(=O)N[C@@H](CC(=O)O)C(=O)N[C@@H](CS)C(=O)N[C@@H](Cc1ccccc1)C(=O)N[C@@H](CCCCN)C(=O)N[C@@H](CCCCN)C(N)=O)C(C)C` (Ac-RYGRELRRMSDCFVDCFKK-NH2), the IC50 at BCL2L1/BAD was found to be 4.5 µM.

As to `CSCC[C@H](NC(=O)[C@H](CCCNC(=N)N)NC(=O)[C@H](CCCNC(=N)N)NC(=O)[C@H](CC(C)C)NC(=O)[C@H](CCC(=O)O)NC(=O)[C@H](CCCNC(=N)N)NC(=O)CNC(=O)[C@H](Cc1ccc(O)cc1)NC(=O)[C@H](CCCNC(=N)N)NC(C)=O)C(=O)N[C@@H](CO)C(=O)N[C@@H](CC(=O)O)C(=O)N[C@@H](CCC(=O)O)C(=O)N[C@@H](Cc1ccccc1)C(=O)N[C@H](C(=O)N[C@@H](CC(=O)O)C(=O)N[C@@H](CO)C(=O)N[C@@H](Cc1ccccc1)C(=O)N[C@@H](CCCCN)C(=O)N[C@@H](CCCCN)C(N)=O)C(C)C` (Ac-RYGRELRRMSDEFVDSFKK-NH2), the IC50 at BCL2L1/BAD was 3.6 µM. Moreover, the inhibition result in experiment [1] was “inactive”.

Usually IC50 stands for the concentration needed to halve the response being measured. Read a high IC50 as weaker potency in that assay.
